According to ChEMBL document CHEMBL4325904 (Eur J Med Chem, 2019):
Calls of active or inactive are those of the source. The rule behind the calls is not given here.

What was measured:
[1] = target: Histone deacetylase 1 (Homo sapiens, UniProt Q13547); assay: Inhibition of recombinant full length C-terminal FLAG/His-tagged human HDAC1 (1 to 482 residues) expressed in sf21 cells using RHK-K(Ac)-AMC as substrate by fluorimetric assay
[2] = target: Histone deacetylase 3/Nuclear receptor corepressor 2 (HDAC3/NCoR2) (Homo sapiens, UniProt O15379); type: cell-based
Histone deacetylase 3/Nuclear receptor corepressor 2 (HDAC3/NCoR2), sequence (O15379 whole entry, the tested form may be a part): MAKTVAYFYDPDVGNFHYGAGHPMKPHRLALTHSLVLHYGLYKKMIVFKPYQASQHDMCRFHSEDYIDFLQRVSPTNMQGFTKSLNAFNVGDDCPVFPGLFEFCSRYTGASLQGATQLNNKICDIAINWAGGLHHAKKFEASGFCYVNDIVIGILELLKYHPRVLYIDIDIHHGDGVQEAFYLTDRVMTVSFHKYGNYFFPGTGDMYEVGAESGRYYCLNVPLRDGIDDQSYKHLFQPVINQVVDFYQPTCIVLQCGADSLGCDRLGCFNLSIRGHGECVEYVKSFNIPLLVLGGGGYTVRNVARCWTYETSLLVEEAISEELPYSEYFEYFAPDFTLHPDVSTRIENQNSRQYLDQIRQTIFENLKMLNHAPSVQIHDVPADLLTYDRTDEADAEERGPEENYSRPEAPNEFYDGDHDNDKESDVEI
Histone deacetylase 3/Nuclear receptor corepressor 2 (HDAC3/NCoR2), sequence (Q9Y618 whole entry, further chain, the tested form may be a part): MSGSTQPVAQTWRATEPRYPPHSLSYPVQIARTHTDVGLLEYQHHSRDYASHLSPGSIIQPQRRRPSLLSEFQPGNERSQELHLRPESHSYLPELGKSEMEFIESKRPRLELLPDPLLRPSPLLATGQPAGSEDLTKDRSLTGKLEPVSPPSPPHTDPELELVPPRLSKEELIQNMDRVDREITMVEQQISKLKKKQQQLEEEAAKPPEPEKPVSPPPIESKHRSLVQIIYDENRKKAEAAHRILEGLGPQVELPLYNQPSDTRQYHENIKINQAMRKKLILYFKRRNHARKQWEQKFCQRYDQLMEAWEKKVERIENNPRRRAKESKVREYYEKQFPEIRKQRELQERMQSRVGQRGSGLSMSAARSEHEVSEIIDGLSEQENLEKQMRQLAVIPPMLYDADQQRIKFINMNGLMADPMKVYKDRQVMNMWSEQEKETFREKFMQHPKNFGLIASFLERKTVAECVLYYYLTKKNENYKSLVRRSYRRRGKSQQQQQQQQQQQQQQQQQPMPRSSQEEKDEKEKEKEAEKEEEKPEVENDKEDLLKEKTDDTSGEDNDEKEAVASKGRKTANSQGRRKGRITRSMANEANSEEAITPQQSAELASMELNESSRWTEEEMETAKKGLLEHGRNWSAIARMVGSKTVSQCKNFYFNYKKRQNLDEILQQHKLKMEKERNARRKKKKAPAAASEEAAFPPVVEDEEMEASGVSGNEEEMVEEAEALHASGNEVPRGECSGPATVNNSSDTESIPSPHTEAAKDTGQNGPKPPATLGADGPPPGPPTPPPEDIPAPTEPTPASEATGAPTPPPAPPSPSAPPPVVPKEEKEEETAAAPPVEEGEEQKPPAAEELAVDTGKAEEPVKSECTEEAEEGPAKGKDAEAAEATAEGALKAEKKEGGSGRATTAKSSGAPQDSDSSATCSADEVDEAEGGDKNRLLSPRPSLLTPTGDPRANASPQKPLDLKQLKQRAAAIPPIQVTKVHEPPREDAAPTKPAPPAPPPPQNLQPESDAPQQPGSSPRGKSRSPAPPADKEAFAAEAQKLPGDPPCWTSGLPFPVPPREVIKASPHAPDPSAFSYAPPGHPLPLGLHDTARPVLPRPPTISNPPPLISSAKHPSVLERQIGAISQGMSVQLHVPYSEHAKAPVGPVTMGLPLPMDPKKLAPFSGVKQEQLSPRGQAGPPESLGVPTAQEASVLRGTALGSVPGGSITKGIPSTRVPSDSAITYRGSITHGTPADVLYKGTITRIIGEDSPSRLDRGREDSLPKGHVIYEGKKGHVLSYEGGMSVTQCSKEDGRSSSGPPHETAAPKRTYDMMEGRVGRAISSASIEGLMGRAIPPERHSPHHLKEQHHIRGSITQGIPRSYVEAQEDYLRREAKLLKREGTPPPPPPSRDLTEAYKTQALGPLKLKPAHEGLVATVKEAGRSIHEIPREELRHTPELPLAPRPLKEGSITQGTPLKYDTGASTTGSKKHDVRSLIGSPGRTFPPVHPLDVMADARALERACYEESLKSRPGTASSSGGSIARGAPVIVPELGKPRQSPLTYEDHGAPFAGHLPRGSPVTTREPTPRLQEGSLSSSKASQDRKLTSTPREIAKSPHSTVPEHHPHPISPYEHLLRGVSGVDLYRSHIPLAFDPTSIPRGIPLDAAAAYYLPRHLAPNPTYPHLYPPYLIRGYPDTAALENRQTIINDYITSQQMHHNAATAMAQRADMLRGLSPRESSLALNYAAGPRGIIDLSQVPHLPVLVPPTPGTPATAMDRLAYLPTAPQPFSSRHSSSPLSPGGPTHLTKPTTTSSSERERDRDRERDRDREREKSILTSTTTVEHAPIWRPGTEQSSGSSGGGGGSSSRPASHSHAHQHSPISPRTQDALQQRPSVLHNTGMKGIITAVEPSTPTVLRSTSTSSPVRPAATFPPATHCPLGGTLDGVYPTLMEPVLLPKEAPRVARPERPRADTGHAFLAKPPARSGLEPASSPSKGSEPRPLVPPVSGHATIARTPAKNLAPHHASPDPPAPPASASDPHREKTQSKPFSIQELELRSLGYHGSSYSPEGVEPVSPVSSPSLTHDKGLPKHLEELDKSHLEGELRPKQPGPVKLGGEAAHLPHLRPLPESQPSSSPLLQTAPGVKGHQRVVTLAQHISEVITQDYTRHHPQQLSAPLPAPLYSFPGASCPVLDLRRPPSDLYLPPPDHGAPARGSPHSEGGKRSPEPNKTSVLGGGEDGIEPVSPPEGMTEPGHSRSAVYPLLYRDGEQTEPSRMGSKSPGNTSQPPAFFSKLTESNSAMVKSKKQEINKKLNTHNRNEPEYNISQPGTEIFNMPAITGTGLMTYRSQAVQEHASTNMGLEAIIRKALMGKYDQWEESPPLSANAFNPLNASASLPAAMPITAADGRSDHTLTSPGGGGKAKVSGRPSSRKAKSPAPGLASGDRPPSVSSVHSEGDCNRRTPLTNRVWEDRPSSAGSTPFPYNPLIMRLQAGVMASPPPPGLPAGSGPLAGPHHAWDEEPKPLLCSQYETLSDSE

[3] = target: T1, Protein deacetylase HDAC6 (Homo sapiens, UniProt Q9UBN7); assay: Inhibition of recombinant N-terminal GST-tagged human HDAC6 (1 to 1215 residues) expressed in Baculovirus infected insect cells using RHKK-Ac as substrate by fluorimetric assay
T1 sequence (Q9UBN7 whole entry): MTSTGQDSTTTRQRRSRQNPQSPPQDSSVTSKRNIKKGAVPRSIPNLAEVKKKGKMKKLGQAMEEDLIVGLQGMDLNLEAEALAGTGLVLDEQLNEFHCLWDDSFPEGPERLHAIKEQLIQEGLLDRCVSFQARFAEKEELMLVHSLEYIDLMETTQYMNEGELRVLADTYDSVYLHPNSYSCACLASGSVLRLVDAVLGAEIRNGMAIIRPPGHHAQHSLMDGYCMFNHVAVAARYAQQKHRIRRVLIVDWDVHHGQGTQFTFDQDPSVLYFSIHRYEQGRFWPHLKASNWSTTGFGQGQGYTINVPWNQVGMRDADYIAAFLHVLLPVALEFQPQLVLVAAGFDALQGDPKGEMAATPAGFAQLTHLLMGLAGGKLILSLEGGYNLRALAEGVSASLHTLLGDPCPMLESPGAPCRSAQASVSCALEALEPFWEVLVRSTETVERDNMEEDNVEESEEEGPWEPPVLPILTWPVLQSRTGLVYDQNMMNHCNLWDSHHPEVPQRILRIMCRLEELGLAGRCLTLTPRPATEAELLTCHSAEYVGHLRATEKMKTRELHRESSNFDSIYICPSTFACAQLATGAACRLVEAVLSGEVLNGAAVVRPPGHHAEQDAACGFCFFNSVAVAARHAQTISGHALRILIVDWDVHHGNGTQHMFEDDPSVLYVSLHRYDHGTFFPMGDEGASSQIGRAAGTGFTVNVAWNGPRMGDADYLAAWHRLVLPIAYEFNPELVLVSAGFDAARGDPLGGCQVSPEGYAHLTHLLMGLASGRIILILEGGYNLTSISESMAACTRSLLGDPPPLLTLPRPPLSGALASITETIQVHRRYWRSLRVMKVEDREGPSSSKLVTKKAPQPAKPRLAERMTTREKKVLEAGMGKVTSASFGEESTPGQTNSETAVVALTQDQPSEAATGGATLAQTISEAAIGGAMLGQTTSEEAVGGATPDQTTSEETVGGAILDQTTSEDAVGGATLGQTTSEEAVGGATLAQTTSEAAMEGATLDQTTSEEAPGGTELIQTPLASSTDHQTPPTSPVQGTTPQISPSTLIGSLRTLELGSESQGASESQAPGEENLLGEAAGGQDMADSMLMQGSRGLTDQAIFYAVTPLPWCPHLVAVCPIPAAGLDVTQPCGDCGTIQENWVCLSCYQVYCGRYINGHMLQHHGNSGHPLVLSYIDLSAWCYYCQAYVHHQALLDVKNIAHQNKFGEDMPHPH

[4] = target: T2, Histone deacetylase 8 (Homo sapiens, UniProt Q9BY41); assay: Inhibition of recombinant C-terminal His-tagged human HDAC8 (1 to 377 residues) expressed in Baculovirus infected insect cells using RHK-K(Ac)-AMC as substrate by fluorimetric assay
T2 sequence (Q9BY41 whole entry): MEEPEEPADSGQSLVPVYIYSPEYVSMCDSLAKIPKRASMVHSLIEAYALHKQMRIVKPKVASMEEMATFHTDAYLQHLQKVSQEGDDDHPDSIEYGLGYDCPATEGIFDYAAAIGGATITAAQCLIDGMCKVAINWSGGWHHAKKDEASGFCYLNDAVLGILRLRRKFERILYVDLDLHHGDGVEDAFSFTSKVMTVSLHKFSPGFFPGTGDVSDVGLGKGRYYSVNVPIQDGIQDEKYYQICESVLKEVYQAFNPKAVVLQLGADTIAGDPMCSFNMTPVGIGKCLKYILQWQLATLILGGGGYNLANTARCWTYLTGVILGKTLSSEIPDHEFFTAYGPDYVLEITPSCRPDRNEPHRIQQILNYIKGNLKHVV

[5] = target: T3, Histone deacetylase 11 (Homo sapiens, UniProt Q96DB2); assay: Inhibition of recombinant C-terminal His-tagged human HDAC11 (1 to 347 residues) expressed in Baculovirus infected insect cells using RHKK-Ac as substrate by fluorimetric assay
T3 sequence (Q96DB2 whole entry): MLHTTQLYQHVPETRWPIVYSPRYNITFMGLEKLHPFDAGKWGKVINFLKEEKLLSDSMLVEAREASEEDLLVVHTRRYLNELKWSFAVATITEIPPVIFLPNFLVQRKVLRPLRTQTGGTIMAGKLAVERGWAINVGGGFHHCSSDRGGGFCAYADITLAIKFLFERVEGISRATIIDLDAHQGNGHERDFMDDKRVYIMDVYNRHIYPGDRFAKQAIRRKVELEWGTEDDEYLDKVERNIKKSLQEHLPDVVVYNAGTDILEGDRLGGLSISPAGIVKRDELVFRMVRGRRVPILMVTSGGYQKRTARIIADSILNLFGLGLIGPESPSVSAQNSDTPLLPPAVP

[6] = organism: Homo sapiens; assay: Selectivity ratio of IC50 for recombinant full length C-terminal FLAG/His-tagged human HDAC1 (1 to 482 residues) to IC50 for recombinant N-terminal GST-tagged human HDAC6 (1 to 1215 residues)
[7] = organism: Homo sapiens; assay: Selectivity ratio of IC50 for human recombinant full length C-terminal His-tagged HDAC3 (1 to 428 residues)/N-terminal GST-tagged NCOR2 (395 to 489 residues) to IC50 for recombinant N-terminal GST-tagged human HDAC6 (1 to 1215 residues)
[8] = tested on: Kasumi 1; assay: Antiproliferative activity against human Kasumi-1 cells after 72 hrs by resazurin dye-based assay; type: functional, cell-based; details: Kasumi 1, 72 h
Procedure, shortened: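 KASUMI-1 cells incubated with compounds for 72 hr; viability read with resazurin reagent. IC50 taken as the mean of three experiments, each run in duplicate.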

[9] = target: T1, Protein deacetylase HDAC6; assay: Inhibition of human HDAC6 using (Z-(Ac)Lys-AMC) as substrate after 90 mins by fluorescence analysis
[10] = organism: Homo sapiens; assay: Selectivity ratio of IC50 for human HDAC1 to IC50 for human HDAC6
[11] = tested on: Danio rerio; assay: Antiangiogenic activity in zebrafish embryo assessed as effect on blood vessel development at 10 uM administered from 24 to 50 hrs post fertilization for 24 hrs and measured after 72 hrs by alkaline phosphatase assay; type: functional, organism-based
Procedure, shortened: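 Zebrafish embryos exposed at 10 µM from 24–50 hpf alongside vehicle-only controls; at 72 hpf embryos stained with alkaline phosphatase to visualise blood vessels.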

[12] = Drug uptake in human A549 cells cytoplasm at 1 uM after 2 hrs by naphthalimide dye-based inverted light fluorescence confocal microscopic analysis; type: ADME, subcellular; details: a549, 2 h
Procedure, shortened: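 A549 cells incubated 2 hours with compound at 1 µM; intracellular distribution imaged by confocal microscopy with 405 nm laser excitation, emission collected at 460–560 nm.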

[13] = Drug uptake in human A549 cells lysosome at 1 uM after 2 hrs by naphthalimide/Lysotracker Deep Red dye-based inverted light fluorescence confocal microscopic analysis; type: ADME, subcellular; details: a549, 2 h
[14] = Drug uptake in human A549 cells lysosome at 1 uM after 2 hrs by Lyso-tracker red-based inverted light fluorescence confocal microscopic analysis; details: a549, 2 h

Histone deacetylase 1, sequence (Q13547 whole entry, the tested form may be a part): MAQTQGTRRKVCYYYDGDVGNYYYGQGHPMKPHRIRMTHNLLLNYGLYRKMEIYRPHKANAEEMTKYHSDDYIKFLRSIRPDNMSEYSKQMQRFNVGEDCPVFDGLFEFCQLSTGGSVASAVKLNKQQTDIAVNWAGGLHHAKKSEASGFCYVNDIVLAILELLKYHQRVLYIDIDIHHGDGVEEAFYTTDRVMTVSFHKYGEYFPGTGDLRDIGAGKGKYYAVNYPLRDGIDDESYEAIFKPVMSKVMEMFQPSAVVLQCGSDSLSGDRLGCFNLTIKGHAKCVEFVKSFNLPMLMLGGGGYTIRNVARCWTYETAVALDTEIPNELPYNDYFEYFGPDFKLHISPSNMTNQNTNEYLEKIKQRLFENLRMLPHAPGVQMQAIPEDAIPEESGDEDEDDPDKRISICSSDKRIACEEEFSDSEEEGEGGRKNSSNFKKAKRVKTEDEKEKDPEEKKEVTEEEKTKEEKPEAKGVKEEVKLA

Compound | IC50 [1] | IC50 [2] | IC50 [3] | IC50 [4] | IC50 [5] | Ratio IC50 [6] | Ratio IC50 [7] | IC50 [9] | Ratio IC50 [10] | Activity [11] | Drug uptake [12] | Drug uptake [13] | Drug uptake [14] | IC50 [8]
O=C(CCCCCN1C(=O)c2cccc3c([N+](=O)[O-])ccc(c23)C1=O)NO | 0.63 µM | 1.62 µM | 0.0057 µM | 0.62 µM | 1.02 µM | 111 | 284 |  |  |  |  |  |  | 0.57 µM
Nc1ccccc1NC(=O)CCCCCN1C(=O)c2cccc3cccc(c23)C1=O | 0.74 µM | 0.2 µM | > 10 µM | > 10 µM | 9.35 µM |  |  |  |  |  |  |  |  | 1.09 µM
O=C(CCCCCN1C(=O)c2cccc3c(N4CCOCC4)ccc(c23)C1=O)NO | 1.43 µM | 0.32 µM | 0.012 µM | 1.81 µM | 0.29 µM | 119 | 27 | 0.012 µM | 120 |  |  |  |  | 0.29 µM
Nc1ccccc1NC(=O)CCCCCN1C(=O)c2cccc3c(N4CCOCC4)ccc(c23)C1=O | 0.43 µM | 0.29 µM | > 10 µM | > 10 µM | 8.12 µM |  |  |  |  |  | Active | Active | Active | 0.64 µM
O=C(CCCCCN1C(=O)c2cccc3c(Nc4ccccc4)ccc(c23)C1=O)NO | 2.38 µM | 0.47 µM | 0.013 µM | 4.09 µM | 0.19 µM | 183 | 36 |  |  |  |  |  |  | 0.28 µM
O=C(CCCCCN1C(=O)c2cccc3c(Nc4cccc(F)c4)ccc(c23)C1=O)NO | 3.06 µM | 0.55 µM | 0.014 µM | 4.07 µM | 0.21 µM | 219 | 39 |  |  |  |  |  |  | 0.32 µM
CC(/C=C/C(=O)NO)=C\[C@@H](C)C(=O)c1ccc(N(C)C)cc1 |  |  |  |  |  |  |  |  |  | Active |  |  |  | 

Further lines, with some results ahead:

IC50 [1] | IC50 [2] | IC50 [3] | IC50 [4] | IC50 [5] | Ratio IC50 [6] | Ratio IC50 [7] | IC50 [9] | Ratio IC50 [10] | Activity [11] | Drug uptake [12] | Drug uptake [13] | Drug uptake [14] | Compound | IC50 [8]
 |  |  |  |  |  |  | 0.00061 µM | 490 |  |  |  |  | O=C(NO)c1ccc(CNC(=O)c2cc(Cn3c4ccccc4c4ccccc43)on2)cc1 | 
 |  |  |  |  |  |  |  |  | Active |  |  |  | O=C(CCCCCN1C(=O)c2cccc3cccc(c23)C1=O)NO | 0.49 µM
2.38 µM | 0.7 µM | 0.0097 µM | 1.4 µM | 1.22 µM | 245 | 72 |  |  |  |  |  |  | CN(Cc1ccccc1)c1ccc2c3c(cccc13)C(=O)N(CCCCCC(=O)NO)C2=O | 0.81 µM
